Screens: PubChem, several laboratories
Only some compounds are listed: those with a hit (about 2.6% of all), similar ones and a draw of the others.
PAD4 inh – blocks human protein arginine deiminase 4; Q9UM07; recombinant PAD4, RCA probe fluorescence polarization; inhibition, % at 6.36 µM; 330,000 compounds, 0.41% hits; AID 485272;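 active means percent inhibition above a cutoff equal to the mean of all tested compounds plus 3 SD, cut at about 15% in these data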;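 further: 0% = PAD4 with RCA probe and DMSO and 100% = probe without PAD4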
TDP2 inh – TDP2 (human) inhibition, absorbance primary screen; 370,000 compounds, 0.34% hits; O95551; inhibition, % at 12.8 µM; recombinant TDP2, T5PNP hydrolysis, p-nitrophenol absorbance 415 nm;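 active means inhibition above the mean of all tested compounds plus 3 SD, set per campaign, cut at about 25% in these data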;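 further: 0% = DMSO with enzyme and 100% = buffer with substrate but no TDP2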
Target sequence (O95551 whole entry, looked up): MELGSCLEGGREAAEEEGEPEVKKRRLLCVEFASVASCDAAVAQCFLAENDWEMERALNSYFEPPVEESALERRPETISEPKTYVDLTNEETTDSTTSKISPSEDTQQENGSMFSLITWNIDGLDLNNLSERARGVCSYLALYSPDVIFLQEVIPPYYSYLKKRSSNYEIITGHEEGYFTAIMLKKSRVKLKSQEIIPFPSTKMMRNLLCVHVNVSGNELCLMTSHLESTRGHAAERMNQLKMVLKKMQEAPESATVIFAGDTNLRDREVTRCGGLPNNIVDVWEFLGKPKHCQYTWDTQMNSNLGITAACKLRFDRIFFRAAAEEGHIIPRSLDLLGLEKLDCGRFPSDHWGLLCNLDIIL
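System: recombinant human TDP2 / Amount: 120 nM TDP2 per well / Also added: 5 mM T5PNP chromogenic substrate / Doses: 12.8 µM single point, 1% DMSO / Incubation: 2 h at 37 °C / Detection: p-Nitrophenol epi absorbance / Evaluation: % inhibition relative to enzyme-containing and enzyme-free wells / Repeats: singlicate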
PRMT1 FP inh – inhibitors of human PRMT1 | Q99873 | recombinant PRMT1, activity-based probe fluorescence polarization | inhibition, % at 2.79 µM | 370,000 compounds, 1.3% hits | AID 652257;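 active means inhibition above about 21% made by adding two undisclosed values, limit read from the data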
Apaf-1 inh – inhibitors of human Apaf-1 apoptosome; inhibition, % at 20 µM; reconstituted apoptosome caspase-3 activity, DEVD-Rh110 fluorescence; 330,000 compounds, 0.71% hits; AID 489030; active means inhibition of at least 40% at 20 µM;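 further: plate controls were DMSO wells for no effect and DEVD-CHO caspase inhibitor wells for full effect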
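Assay system: Apoptosome proteins | Medium: pH 7.5 Hepes buffer with CHAPS, BSA, DTT | Also added: Cytochrome c and DEVD-Rh110 substrate | Times: 30 min plus 50 min, RT | Detection: Rhodamine 110 fluorescence at Ex 480/Em 540 nm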
GSTO1 inh – GSTO1 inhibition, counter-screen for RBBP9 inhibitors. recombinant GSTO1, activity-based probe fluorescence polarization. inhibition, % at 5.96 µM. 300,000 compounds, 1.1% hits. AID 1974;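 active means inhibition above the campaign mean inhibition plus 3 SD, cut at about 35% in these data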;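 further: 0% = GSTO1-1 with DMSO and 100% = wells lacking GSTO1-1 enzyme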
Target sequence (P78417 whole entry, looked up): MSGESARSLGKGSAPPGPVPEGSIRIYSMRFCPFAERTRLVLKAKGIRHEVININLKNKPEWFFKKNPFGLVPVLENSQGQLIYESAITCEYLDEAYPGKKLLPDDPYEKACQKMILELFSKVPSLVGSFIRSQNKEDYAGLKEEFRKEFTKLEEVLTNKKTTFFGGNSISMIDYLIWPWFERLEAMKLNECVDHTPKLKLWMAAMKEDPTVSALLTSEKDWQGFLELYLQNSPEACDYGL
* marks the source's active call; other numbers are inactive results; i = inactive; . = no result shown.

SMILES	PAD4 inh	TDP2 inh	PRMT1 FP inh	Apaf-1 inh	GSTO1 inh
O=c1c2ccccc2ncn1-c1ccc(Cl)cc1Cl	5	-9	0	-8	-16
Cc1oc(-c2cccs2)nc1CS(=O)CC(=O)NCCc1ccccc1 (stereo unspecified)	-8	15	22*	15	4
Cc1cc2c(cc1C)-n1nnnc1C(N1CCN(C(=O)OCc3ccccc3)CC1)C(=O)N2 (stereo unspecified)	.	-9	-1	.	.
COc1ccc(S(=O)(=O)Nc2ccc3c(c2)CCC3)cc1	0	2	-5	7	13
O=[N+]([O-])c1ccc(C(=S)N2CCC(Cc3ccccc3)CC2)cc1	6	10	1	11	-2
O=c1oc2c(-c3ccc([N+](=O)[O-])cc3)cc(O)cc2s1	-2	18	78*	6	78*
Cc1ccc(O)c(NC2=C(Cl)C(=O)N(Cc3ccccc3)C2=O)c1	.	-6	24*	.	.
CCOc1ccc(N2C(=O)CC(SCCN)C2=O)cc1 (stereo unspecified)	-4	-8	22*	0	-5
COC(=O)[C@]12C[C@H](CC(=O)NCc3ccc(OC)c(OC)c3)C(=O)N(Cc3ccc4c(c3)OCO4)C1=C[C@H](C(C)(C)C)O[C@@H]2C	.	4	-1	.	.
Cn1c(=O)cc(Nc2ccccc2)[nH]c1=O	1	-1	0	3	12
CC(O)(c1ccc(F)c(F)c1)c1nc(-c2cc(F)cc(F)c2)cs1 (stereo unspecified)	.	3	0	.	.
CC1=C(C(=O)N(C)C)CC(CC(=O)NCc2cccs2)C(=O)N1Cc1ccc(C(C)(C)C)cc1 (stereo unspecified)	.	-5	-1	.	.
Cc1c(C)c2c(C)nn(-c3ccccc3)c2[nH]c1=O	1	1	1	-7	0
O=C(O)CSC1CC(=O)N(c2cccc(Cl)c2)C1=O (stereo unspecified)	0	14	20	11	-1
O=C1C=CC(=O)c2c(O)c(CO)c(CO)c(O)c21	.	28*	50*	.	.
O=C(NN1C(=O)/C(=C/c2cc([N+](=O)[O-])ccc2O)SC1=S)c1ccccc1O	-5	.	.	-5	67*
Oc1ccc(-c2cnns2)c(O)c1	-4	1	24*	-18	15
COC(=O)[C@]12C[C@H](CC(=O)NCc3cccc4ccccc34)C(=O)N(Cc3cccc4ccccc34)C1=C[C@H](C1CCCC1)O[C@@H]2C	.	6	3	.	.
Cc1cc(C)nc(SCSc2nc(C)cc(C)n2)n1	.	-25	-1	.	.
Cc1cccc(C)c1NC(=O)C(c1cc2ccccc2o1)N1CCC(c2ccccc2)CC1 (stereo unspecified)	.	-1	-2	.	.
O=C(Nc1c2c(nn1-c1ccccc1)CS(=O)(=O)C2)c1ccc(Br)o1	.	1	2	.	.
CCc1ccccc1N1CC23C=CC(O2)C(C(=O)OCC(C)C)C3C1=O (stereo unspecified)	-3	0	0	-6	0
O=c1[nH]nc(-c2ccc(F)cc2)cc1-c1ccccc1	.	-3	-6	.	.
Fc1ccc(-c2csc(=S)[nH]2)cc1	2	-2	22*	0	1
COc1ccc(C(=O)Nc2ccc3c(c2)C(=O)c2ccccc2C3=O)cc1OC	0	3	1	i	4
SMILES	PAD4 inh	TDP2 inh	PRMT1 FP inh	Apaf-1 inh	GSTO1 inh
CS(=O)(=O)n1nc(-c2ccc(Cl)cc2)nc1N	-2	-2	-1	3	4
CN1C(C(=O)Nc2cccc(O)c2)=CC(c2ccco2)=NS1(=O)=O	2	2	3	-7	11
O=C1C(=O)N(CCN2CCOCC2)C(c2ccc([N+](=O)[O-])cc2)/C1=C(/O)c1ccc2c(c1)OCO2 (stereo unspecified)	1	-2	23*	-319	0
COC(=O)c1ccc(CNC(=O)c2ccc(OCC(=O)N3CCOCC3)c(OC)c2)cc1	0	-2	1	3	4
COCCC(=O)N1CCC(Oc2ccc(C(=O)N3CCCCC3COC)cc2)CC1 (stereo unspecified)	2	-11	-6	-1	-5
Cc1ccc(S(=O)(=O)N2CCOCC2)cc1NC(=O)COC(=O)CNC(=O)c1ccc(C(C)(C)C)cc1	-9	7	-4	17	35*
O=C(CSc1nnc2ccccn12)c1ccc(Cl)cc1	-1	-5	-6	2	36*
CN(Cc1ccccc1)c1nccn2ccnc12	.	-6	3	.	.
COc1ccccc1NC(=O)COn1nnc2ccc(S(=O)(=O)N3CCOCC3)cc21	-2	8	2	1	36*
CSc1cc(-c2ccco2)oc1C(=O)c1ccco1	4	-2	25*	15	19
CC(C)NC(=O)C1(C)CN(S(C)(=O)=O)CC(=O)N1C1CC1 (stereo unspecified)	.	4	-3	.	.
O=[N+]([O-])c1ccccc1-c1ccc(CN2CCN(c3ccccc3)CC2)o1	-7	-23	23*	16	8
O=C(CSc1ccc2c(c1)OCCO2)Nc1ncccc1O	0	-2	24*	-7	15
O=C(CSc1nnc(-c2ccccn2)n1Cc1ccco1)c1ccc(Cl)cc1	-3	-7	9	12	35*
S=c1nc(-c2csc3c2CCCC3)[nH][nH]1	1	-9	22*	4	-4
CN1CCCCC1(C)C(=O)NCc1cc(Cl)ccc1F (stereo unspecified)	.	2	1	.	.
COc1ccc(-c2ccc(C(=S)N3CCN(C(C)=O)CC3)o2)cc1	-2	9	22*	-12	2
CSc1ccc(/C=N/Nc2nc(C)cc(=O)[nH]2)cc1	2	-1	2	20	-9
O=[N+]([O-])c1cc([N+](=O)[O-])c2cc(-c3cccnc3)[nH]c2c1	-3	26*	1	-13	-1
CC(C)c1cc(NC(=O)CCl)on1	0	-5	4	-19	104*
CC(=O)OCC1=C(C(=O)O)N2C(=O)C(NC(=O)C(C)Cn3nc(C)c(Cl)c3C)C2SC1 (stereo unspecified)	-1	17	25*	-90	5
CC1(C)Cc2c(c(-c3ccco3)nc3sc4c(NCC5CCCO5)ncnc4c23)CO1 (stereo unspecified)	2	-9	23*	33	-9
CCN(CC)C(=O)CC[C@@H]1CC[C@]2(CCCN(C(=O)C(C)(C)C)C2)O1	.	-2	1	.	.
O=C(O)C1(Nc2ccc([N+](=O)[O-])cc2[N+](=O)[O-])CCCC1	.	6	23*	.	.
